System: Fibroblast
Test: Multiplex assay against human fibroblast
Type: toxicity, cell-based
In short: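 Phenotypes for tubulin, mitochondrial mass and membrane permeability are expressed as per cents of healthy-nucleus cells. Cells were stained live at seeding with Hoechst33342, BioTracker Green Microtubule Cytoskeleton Dye, MitoTracker Red and Annexin V Alexa Fluor 680, then imaged after compound addition on a CQ1 microscope at 37°C and 5% CO2. Machine-learning gating in CellPathfinder separated Hoechst high-intensity objects from normal cells, divided normal cells by nuclear state (healthy, pyknosed, fragmented) and divided pyknosed cells into mitotic or apoptotic.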

[1] = 12 h, 1 µM, compound concentration 1 uM, replicate 1
[2] = 12 h, 1 µM, compound concentration 1 uM, replicate 2
[3] = 12 h, 10 µM, compound concentration 10 uM, replicate 1
[4] = 12 h, 10 µM, compound concentration 10 uM, replicate 2
[5] = 24 h, 1 µM, compound concentration 1 uM, replicate 1
[6] = 24 h, 1 µM, compound concentration 1 uM, replicate 2
[7] = 24 h, 10 µM, compound concentration 10 uM, replicate 1
[8] = 24 h, 10 µM, compound concentration 10 uM, replicate 2
[9] = 48 h, 1 µM, compound concentration 1 uM, replicate 1
[10] = 48 h, 1 µM, compound concentration 1 uM, replicate 2
[11] = 48 h, 10 µM, compound concentration 10 uM, replicate 1
[12] = 48 h, 10 µM, compound concentration 10 uM, replicate 2

CCCn1c(=O)c2[nH]c(-c3cnn(Cc4cccc(C(F)(F)F)c4)c3)nc2n(CC)c1=O [GS 6201]
Population Apoptotic (%) [1]: 51% | Population Fragmented Nuclei (%) [1]: 26% | Population Healthy Nuclei (%) [1]: 32% | Population Hoechst High Intensity Objects (%) [1]: 11% | Population Membrane Permeable-Phenotype (%) [1]: 33% | Population Mitochondria Different-Phenotype (%) [1]: 14% | Population Mitotic Cells (%) [1]: 48% | Population Normal (%) [1]: 88% | Population Pyknosed Nuclei (%) [1]: 41% | Population Tubulin-Different-Phenotype (%) [1]: 59% | Total Cell Count [1]: 95 | Population Apoptotic (%) [2]: 42% | Population Fragmented Nuclei (%) [2]: 4% | Population Healthy Nuclei (%) [2]: 88% | Population Hoechst High Intensity Objects (%) [2]: 2% | Population Membrane Permeable-Phenotype (%) [2]: 8% | Population Mitochondria Different-Phenotype (%) [2]: 9% | Population Mitotic Cells (%) [2]: 57% | Population Normal (%) [2]: 97% | Population Pyknosed Nuclei (%) [2]: 7% | Population Tubulin-Different-Phenotype (%) [2]: 28% | Total Cell Count [2]: 75 | Population Apoptotic (%) [3]: 76% | Population Fragmented Nuclei (%) [3]: 48% | Population Healthy Nuclei (%) [3]: 18% | Population Hoechst High Intensity Objects (%) [3]: 31% | Population Membrane Permeable-Phenotype (%) [3]: 25% | Population Mitochondria Different-Phenotype (%) [3]: 17% | Population Mitotic Cells (%) [3]: 24% | Population Normal (%) [3]: 68% | Population Pyknosed Nuclei (%) [3]: 33% | Population Tubulin-Different-Phenotype (%) [3]: 46% | Total Cell Count [3]: 221 | Population Apoptotic (%) [4]: 50% | Population Fragmented Nuclei (%) [4]: 17% | Population Healthy Nuclei (%) [4]: 77% | Population Hoechst High Intensity Objects (%) [4]: 5% | Population Membrane Permeable-Phenotype (%) [4]: 3% | Population Mitochondria Different-Phenotype (%) [4]: 20% | Population Mitotic Cells (%) [4]: 50% | Population Normal (%) [4]: 94% | Population Pyknosed Nuclei (%) [4]: 4% | Population Tubulin-Different-Phenotype (%) [4]: 10% | Total Cell Count [4]: 98 | Population Apoptotic (%) [5]: 70% | Population Fragmented Nuclei (%) [5]: 21% | Population Healthy Nuclei (%) [5]: 42% | Population Hoechst High Intensity Objects (%) [5]: 20% | Population Membrane Permeable-Phenotype (%) [5]: 32% | Population Mitochondria Different-Phenotype (%) [5]: 10% | Population Mitotic Cells (%) [5]: 29% | Population Normal (%) [5]: 79% | Population Pyknosed Nuclei (%) [5]: 36% | Population Tubulin-Different-Phenotype (%) [5]: 82% | Total Cell Count [5]: 83 | Population Apoptotic (%) [6]: 50% | Population Fragmented Nuclei (%) [6]: 5% | Population Healthy Nuclei (%) [6]: 90% | Population Hoechst High Intensity Objects (%) [6]: 4% | Population Membrane Permeable-Phenotype (%) [6]: 2% | Population Mitotic Cells (%) [6]: 50% | Population Normal (%) [6]: 95% | Population Pyknosed Nuclei (%) [6]: 4% | Population Tubulin-Different-Phenotype (%) [6]: 30% | Total Cell Count [6]: 81 | Population Apoptotic (%) [7]: 87% | Population Fragmented Nuclei (%) [7]: 51% | Population Healthy Nuclei (%) [7]: 24% | Population Hoechst High Intensity Objects (%) [7]: 26% | Population Membrane Permeable-Phenotype (%) [7]: 29% | Population Mitochondria Different-Phenotype (%) [7]: 12% | Population Mitotic Cells (%) [7]: 12% | Population Normal (%) [7]: 73% | Population Pyknosed Nuclei (%) [7]: 23% | Population Tubulin-Different-Phenotype (%) [7]: 56% | Total Cell Count [7]: 224 | Population Apoptotic (%) [8]: 50% | Population Fragmented Nuclei (%) [8]: 17% | Population Healthy Nuclei (%) [8]: 72% | Population Hoechst High Intensity Objects (%) [8]: 3% | Population Membrane Permeable-Phenotype (%) [8]: 5% | Population Mitochondria Different-Phenotype (%) [8]: 11% | Population Mitotic Cells (%) [8]: 50% | Population Normal (%) [8]: 96% | Population Pyknosed Nuclei (%) [8]: 10% | Population Tubulin-Different-Phenotype (%) [8]: 9% | Total Cell Count [8]: 139 | Population Apoptotic (%) [9]: 69% | Population Fragmented Nuclei (%) [9]: 38% | Population Healthy Nuclei (%) [9]: 41% | Population Hoechst High Intensity Objects (%) [9]: 20% | Population Membrane Permeable-Phenotype (%) [9]: 25% | Population Mitochondria Different-Phenotype (%) [9]: 17% | Population Mitotic Cells (%) [9]: 30% | Population Normal (%) [9]: 79% | Population Pyknosed Nuclei (%) [9]: 19% | Population Tubulin-Different-Phenotype (%) [9]: 67% | Total Cell Count [9]: 84 | Population Apoptotic (%) [10]: 100% | Population Fragmented Nuclei (%) [10]: 20% | Population Healthy Nuclei (%) [10]: 76% | Population Hoechst High Intensity Objects (%) [10]: 11% | Population Membrane Permeable-Phenotype (%) [10]: 13% | Population Mitochondria Different-Phenotype (%) [10]: 5% | Population Mitotic Cells (%) [10]: 0% | Population Normal (%) [10]: 89% | Population Pyknosed Nuclei (%) [10]: 3% | Population Tubulin-Different-Phenotype (%) [10]: 35% | Total Cell Count [10]: 100 | Population Apoptotic (%) [11]: 84% | Population Fragmented Nuclei (%) [11]: 61% | Population Healthy Nuclei (%) [11]: 26% | Population Hoechst High Intensity Objects (%) [11]: 31% | Population Membrane Permeable-Phenotype (%) [11]: 41% | Population Mitochondria Different-Phenotype (%) [11]: 4% | Population Mitotic Cells (%) [11]: 15% | Population Normal (%) [11]: 68% | Population Pyknosed Nuclei (%) [11]: 11% | Population Tubulin-Different-Phenotype (%) [11]: 48% | Total Cell Count [11]: 234 | Population Apoptotic (%) [12]: 0% | Population Fragmented Nuclei (%) [12]: 28% | Population Healthy Nuclei (%) [12]: 67% | Population Hoechst High Intensity Objects (%) [12]: 11% | Population Membrane Permeable-Phenotype (%) [12]: 12% | Population Mitochondria Different-Phenotype (%) [12]: 1% | Population Mitotic Cells (%) [12]: 100% | Population Normal (%) [12]: 88% | Population Pyknosed Nuclei (%) [12]: 4% | Population Tubulin-Different-Phenotype (%) [12]: 63% | Total Cell Count [12]: 109

Reference: ChEMBL document CHEMBL4689842, “EUbOPEN Chemogenomics Library wave 1” (2021)
